Screens from PubChem BioAssay.
An excerpt weighted towards active compounds, which were near 4.7% of everything screened.
GAA850 FXN act: activators of GAA850 frataxin (FXN) promoter; HEK293 lucGAA850 FXN promoter luciferase reporter, 24 h; percent of 10 µM SAHA response; activation, % at 6 µM; AID 540364; 360,000 compounds, 0.56% hits;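 active = activation above the average of all compounds screened plus 3 SD, cutoff fixed separately per campaign, cut at about 7.5% in these data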
MC4R antagonist: blocks human MC4R cAMP signaling. P32245. MC4R-expressing cells, MTII-stimulated cAMP, LANCE TR-FRET. inhibition, % at 6.5 µM. 360,000 compounds, 0.48% hits;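 active = inhibition above its plate's cutoff, the mean of tested wells on that plate plus 3 SD, cut at about 29% in these data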
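Assay system: U2OS cells stably expressing human melanocortin 4 receptor (MC4R) / Dosing: 6.5 µM / Timing: compound 30 min, challenge 1 h, detection 1 h / Measured by: Eu-cAMP/anti-cAMP TR-FRET, emission 671 nm / Replicates: singlicate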
AHR act: activates the human aryl hydrocarbon receptor. AHR-responsive luciferase reporter cells, luminescence. activation, % at 5 µM. 320,000 compounds, 2.5% hits; in the data active = activation above about 47%
m5-HT2A agonist: agonists of mouse serotonin 5-HT2A receptor (HTR2A). activation, % at 7.6 µM. AID 624169. 360,000 compounds, 0.66% hits. CHO-K1 mHTR2A beta-arrestin complementation, luminescence; percent of 30 µM serotonin response;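 active = activation above a run cutoff, the mean activation of all tested compounds plus 3 SD, cut at about 14% in these data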
Target sequence (P35363 whole entry, looked up): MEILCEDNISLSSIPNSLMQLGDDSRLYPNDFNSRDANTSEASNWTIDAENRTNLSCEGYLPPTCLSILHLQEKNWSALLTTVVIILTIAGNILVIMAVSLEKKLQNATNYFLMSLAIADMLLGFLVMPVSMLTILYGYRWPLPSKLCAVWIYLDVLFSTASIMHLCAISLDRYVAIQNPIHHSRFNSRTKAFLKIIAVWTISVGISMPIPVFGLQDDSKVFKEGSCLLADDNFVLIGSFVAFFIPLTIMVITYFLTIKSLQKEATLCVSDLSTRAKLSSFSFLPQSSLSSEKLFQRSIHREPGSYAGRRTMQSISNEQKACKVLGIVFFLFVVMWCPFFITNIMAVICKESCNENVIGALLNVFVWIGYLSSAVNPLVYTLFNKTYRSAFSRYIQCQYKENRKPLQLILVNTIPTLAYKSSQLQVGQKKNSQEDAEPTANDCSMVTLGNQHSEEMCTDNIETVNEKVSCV
MC4R ag barr: human MC4R agonism via beta-arrestin; activation, % at 8.9 µM; U2OS MC4R beta-arrestin complementation, luminescence; percent of melanotan II response, DMSO zero; AID 540308; 360,000 compounds, 0.98% hits;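 active = activation above a per-plate cutoff, the mean activation of sample wells on that plate plus 3 SD, cut at about 8% in these data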
OPRM1 ag: OPRM1 agonism in mouse HTR2A counterscreen | shares compounds with m5-HT2A agonist | U2OS OPRM1 beta-arrestin PathHunter, luminescence; DMSO 0%, DAMGO 9.3 µM 100% | activation, % at 9.3 µM | 2,300 compounds, 5.3% hits | AID 624380;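 active = mean activation above the mean of DMSO-only wells plus 3 SD, cut at about 0.5% in these data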
HTR2A ag conf: mouse HTR2A agonism confirmed | shares compounds with m5-HT2A agonist | CHO-K1 PathHunter beta-arrestin recruitment, luminescence; DMSO 0%, 30 µM serotonin 100% | activation, % at 7.6 µM | 2,300 compounds, 19% hits | AID 624381;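 active = mean activation across triplicates above the hit threshold derived in the original primary screen, cut at about 15% in these data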
Of the large screens only hits and unclear results are named; the others gave an inactive call (follow-up assays come after a bar, where shown).

O=C(Cc1nnc(NC(=O)Nc2ccccc2)s1)Nc1ccccc1	none
CCCCN(C(=O)c1cc(S(=O)(=O)N2CCOCC2)ccc1Cl)c1c(N)n(CC(C)C)c(=O)[nH]c1=O	none
COc1ccc(C(C)(NC(C)=O)c2nc(-c3cccc4cccnc34)cs2)cc1 (stereo not drawn)	none (no result: AHR act)
Cc1oc2c(CN3CCC(C)CC3)c(O)ccc2c(=O)c1-c1ccccc1	none
C[C@@H]1CN([C@@H](C)CO)C(=O)c2ccccc2-c2ccccc2CO[C@@H]1CN(C)S(=O)(=O)c1ccc(C(F)(F)F)cc1	none (no result: AHR act)
CC(C)C[C@H](NC(=O)N1CCn2c1nc1ccccc12)C(=O)NCc1ccccc1	m5-HT2A agonist 15.4 | HTR2A ag conf inactive
O=C(Cn1cc([N+](=O)[O-])cn1)N1CCCc2ccccc21	none
CC1NC(=O)COC1c1ccccc1 (stereo not drawn)	none (no result: AHR act)
CC1CC(C)CN(CCOCCSc2ccccc2)C1 (stereo not drawn)	m5-HT2A agonist 16 | OPRM1 ag inactive | HTR2A ag conf inactive
CCN(CC)S(=O)(=O)c1ccc(Cl)c(C(=O)NCc2ccco2)c1	none
CCCCCCCCC(=O)c1c(OC)oc(C=O)cc1=O	none (no result: AHR act)
c1ccc(Nc2nc(N3CCNCC3)nc(N3CCOCC3)n2)cc1	m5-HT2A agonist 23.0 | OPRM1 ag inactive | HTR2A ag conf inactive
O=c1c2ccccc2nc(-c2ccc([N+](=O)[O-])cc2)n1O	m5-HT2A agonist 15.7 | OPRM1 ag inactive | HTR2A ag conf inactive
CNc1nc(Oc2cccc(F)c2)c2sccc2n1	none (no result: AHR act)
NC(CCCCc1ccccc1)c1cccc2ccccc12 (stereo not drawn)	none (no result: GAA850 FXN act, MC4R antagonist, m5-HT2A agonist, MC4R ag barr)
Cc1ccc(S(=O)(=O)N2CCOCC2)cc1NC(=O)COC(=O)c1ccc2c(c1)OCCO2	m5-HT2A agonist 17.1 | OPRM1 ag inactive | HTR2A ag conf inactive
COc1ccc(Nc2nc(-c3ccccc3)nc3ccccc23)c(OC)c1	none
COc1ccccc1C(=O)COC(=O)c1cc(=O)[nH]c2ccccc12	none
O=C(/C=C/c1ccccc1Cl)N(c1ccccn1)C1CCCCC1	m5-HT2A agonist 16 | OPRM1 ag inactive | HTR2A ag conf 40
CCOC(=O)CN1C(=O)N[C@@H](c2cccc(C(F)(F)F)c2)[C@H](C(C)=O)[C@H]1C	m5-HT2A agonist 18.4 | OPRM1 ag inactive | HTR2A ag conf inactive
O=C(O)c1ccc2c(c1)C(=O)N(c1ccc(OCc3ccccc3)cc1)C2=O	m5-HT2A agonist 17.0 | OPRM1 ag inactive | HTR2A ag conf inactive
Cc1c(Cl)cccc1NC(=O)COC(=O)Cc1ccsc1	m5-HT2A agonist 16 | OPRM1 ag inactive | HTR2A ag conf inactive
C=C(C)c1cccc(C(C)(C)NC(=O)Nc2ccc(OC)cc2)c1	m5-HT2A agonist 16.9 | OPRM1 ag inactive | HTR2A ag conf inactive
O=C(COc1ccc(Cl)cc1Cl)N/N=C/c1cccnc1	none
Cc1ccc(NC(=O)CSc2nc3ccccc3c(=O)n2CCCN2CCCCC2)cc1C	m5-HT2A agonist 16 | OPRM1 ag inactive | HTR2A ag conf inactive
O=C(Nc1ccccc1O)c1c(O)c2c([nH]c1=O)CCCC2	AHR act 56.8, m5-HT2A agonist 15.0 | OPRM1 ag 0.8 | HTR2A ag conf inactive
O=C1[C@H](Oc2ccccc2)[C@@H](c2ccccc2)N1c1ccncc1	m5-HT2A agonist 18 (no result: AHR act) | OPRM1 ag inactive | HTR2A ag conf inactive
O=[N+]([O-])c1ccc2c(c1)Cc1cc(F)ccc1-2	none (no result: AHR act)
CCOC(=O)c1c(NC(=O)CSc2n[nH]c(-c3ccco3)n2)sc(C)c1C	none
CCCn1c(SCC(=O)NCCc2ccc(Cl)cc2Cl)n[nH]c1=O	m5-HT2A agonist 16 | OPRM1 ag inactive | HTR2A ag conf inactive
Cc1ccc(S(=O)(=O)C[C@@H]2OC[C@H](C(C)C)N2S(=O)(=O)c2ccc(C)cc2)cc1	none (no result: GAA850 FXN act, MC4R antagonist, AHR act, MC4R ag barr)
CCC1S/C(=N/N=C/c2cccs2)NC1=O (stereo not drawn)	none
CN(C)Cc1c(C(C)(C)O)[nH]c2ccc(C(F)(F)F)cc12	m5-HT2A agonist 23 | OPRM1 ag inactive | HTR2A ag conf 20
O=C(Cn1cc([N+](=O)[O-])nc1[N+](=O)[O-])N1CCN(c2ccccc2)CC1	none
CCN(c1ccc(OC)cc1)S(=O)(=O)c1ccc2c(c1)CCN2C(=O)CCC(=O)O	m5-HT2A agonist 14 | OPRM1 ag inactive | HTR2A ag conf inactive
COc1cc2c3nnc(-c4ccc(F)cc4)c-3cn(Cc3ccc(F)cc3)c2cc1OC	m5-HT2A agonist 18 | OPRM1 ag inactive | HTR2A ag conf 15
CCOc1ccc(OCC(=O)NCc2n[nH]c(=O)c3ccccc23)cc1	m5-HT2A agonist 16 | OPRM1 ag inactive | HTR2A ag conf inactive
CC(=O)Nc1ccc(S(=O)(=O)N(C)c2ccc(OCC(=O)NCCc3ccccc3F)cc2)cc1	none (no result: AHR act)
C1=CC2CC1CC2CN1CCN(c2ccccc2)CC1 (stereo not drawn)	m5-HT2A agonist 15 | OPRM1 ag inactive | HTR2A ag conf 57
O=C(O)C(=O)/C(=C\c1ccc([N+](=O)[O-])cc1)c1ccc2ccccc2n1	none
CS(=O)(=O)c1ccc(NS(=O)(=O)c2ccc(Cl)c(C(=O)NCc3ccco3)c2)cc1	m5-HT2A agonist 19 | OPRM1 ag inactive | HTR2A ag conf inactive
C[C@@H]1CCCCO[C@H](CN(C)C(=O)C2CCCCC2)[C@@H](C)CN([C@H](C)CO)C(=O)c2cc(N(C)C)ccc2O1	none (no result: AHR act)
CC1CCN(S(=O)(=O)c2ccc(NC(=O)c3ccccc3F)cc2)CC1	none
O=C(CNS(=O)(=O)c1ccccc1F)NNC(=O)c1ccc(Br)cc1	none (no result: AHR act)
Clc1ccc(CN2CCN(c3ncccn3)CC2)c(Cl)c1	m5-HT2A agonist 15.9 | OPRM1 ag inactive | HTR2A ag conf 102.7
CN1CCC(N(C)C(=O)COc2ccccc2-c2ccccc2)CC1	m5-HT2A agonist 17.5 | OPRM1 ag inactive | HTR2A ag conf inactive
N#CCC(=O)Nc1ccc(C(=O)OCC(=O)c2ccc3c(c2)NC(=O)CO3)cc1	m5-HT2A agonist 25 | OPRM1 ag inactive | HTR2A ag conf inactive
COc1cccc(-c2cccc(NC(=O)C3CCN(CCCn4cccn4)CC3)c2)c1	none (no result: AHR act)
CC(C)C(C)NC(=O)CSc1nnc(-c2c[nH]c3ccccc23)o1 (stereo not drawn)	none
CC(=O)C1CCC2C3CCC4=CC(=O)CCC4(C)C3(F)C(O)CC12C (stereo not drawn)	none (no result: AHR act)
